Test system: not listed separately
Assay: Tested for cytotoxicity against ADJ/PC6 mouse plasmacytoma
Type: functional, cell-based
Conditions: not given
Procedure, shortened: (§1)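 ADJ/PC6 mouse plasmacytoma grown in suspension. Seeded day 0 at 3–5 × 10^4 cells/mL in Dulbecco's medium with 20% horse serum. Log-phase confirmed day 1, then compound added for 72 h at 37 °C. Cells counted day 4 by Coulter counter. IC50 is the dose giving 50% growth inhibition versus solvent controls. Screened 10^-4–10^-11 M in 10-fold steps, <0.05% v/v DMSO.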

Row | Structure (SMILES) | IC50
1 | CO[C@@H]1Nc2ncccc2C(=O)N2CCC[C@@H]12 | > 50000 nM
2 | CO[C@H]1Nc2ncccc2C(=O)N2CCC[C@@H]12 | > 50000 nM
3 | COC(=O)c1c2c(nn1C)C(=O)N1CCC[C@H]1C=N2 | > 50000 nM
4 | COC1Nc2c(ccc(C)c2O)C(=O)N2C=C(/C=C/C(N)=O)C[C@@H]12 (some centres undefined) | 2.8 nM
5 | COc1cc2c(cc1NC(=O)OCc1ccccc1)N=C[C@@H]1CCCN1C2=O | 3200 nM

Test system: not listed separately
Assay: Tested for cytotoxicity against ADJ/PC6 plasmacytoma
Type: functional, cell-based, Mus musculus
Conditions: not given
Procedure, shortened: as §1

Row | Structure (SMILES) | IC50
6 | COc1cc2c(cc1O)C(=O)N1CCC[C@H]1C=N2 | 2700 nM
7 | COc1cc2c(cc1OCCCOCc1ccccc1)N=C[C@@H]1CCCN1C2=O | 2300 nM
8 | O=C1c2cc3c(cc2N=C[C@@H]2CCCN12)OCCO3 | 3400 nM
9 | COc1cc2c(cc1OCc1ccccc1)N=C[C@@H]1CCCN1C2=O | 370 nM
10 | COc1cc2c(cc1O)N=C[C@@H]1CCCN1C2=O | 330 nM
11 | O=C1c2cc3c(cc2N=C[C@@H]2CCCN12)OCO3 | 1900 nM
12 | C/C=C1\C[C@H]2C=Nc3cc(O)c(OC)cc3C(=O)N2C1 | 1.8 nM
13 | CCCCOC1CC[C@H]2C=Nc3cc(O)c(OC)cc3C(=O)N12 (some centres undefined) | 1300 nM
14 | O=C1c2ccccc2N=C[C@@H]2CCCN12 | 38000 nM

Test system: CH1
Assay: Tested for cytotoxicity against CH1 human ovarian cells
Type: functional, cell-based
Conditions: not given
Procedure, shortened: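 CH1 human ovarian monolayer, plated day 0 at 100–200 cells per T25 flask in Dulbecco's medium with 10% fetal calf serum and allowed to attach overnight. Compound added day 1 and left continuously at 37 °C. Colonies fixed day 9 in EtOH, stained with methylene blue and counted. IC50 is 50% inhibition versus solvent controls. Range 10^-4–10^-11 M, 10-fold steps.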

Row | Structure (SMILES) | IC50
15 | COc1cc2c(cc1O)C(=O)N1CCC[C@H]1C=N2 | 200 nM
16 | COc1cc2c(cc1OCCCOCc1ccccc1)N=C[C@@H]1CCCN1C2=O | 290 nM
17 | O=C1c2cc3c(cc2N=C[C@@H]2CCCN12)OCCO3 | 460 nM
18 | COc1cc2c(cc1OCc1ccccc1)N=C[C@@H]1CCCN1C2=O | 1000 nM
19 | COC(=O)CCOc1cc2c(cc1OC)C(=O)N1CCC[C@H]1C=N2 | 4400 nM
20 | CO[C@@H]1Nc2ncccc2C(=O)N2CCC[C@@H]12 | 43000 nM
21 | CO[C@H]1Nc2ncccc2C(=O)N2CCC[C@@H]12 | 43000 nM
22 | COC(=O)c1c2c(nn1C)C(=O)N1CCC[C@H]1C=N2 | > 100000 nM
23 | COC1Nc2c(ccc(C)c2O)C(=O)N2C=C(/C=C/C(N)=O)C[C@@H]12 (some centres undefined) | 320 nM
24 | COc1cc2c(cc1NC(=O)OCc1ccccc1)N=C[C@@H]1CCCN1C2=O | 1800 nM
25 | COc1cc2c(cc1O)N=C[C@@H]1CCCN1C2=O | 100 nM
26 | O=C1c2cc3c(cc2N=C[C@@H]2CCCN12)OCO3 | 260 nM
27 | C/C=C1\C[C@H]2C=Nc3cc(O)c(OC)cc3C(=O)N2C1 | 0.13 nM
28 | CCCCOC1CC[C@H]2C=Nc3cc(O)c(OC)cc3C(=O)N12 (some centres undefined) | 430 nM
29 | CO[C@H]1Nc2nccnc2C(=O)N2CCC[C@@H]12 | 17000 nM
30 | O=C1c2ccccc2N=C[C@@H]2CCCN12 | 42000 nM

Test system: Calf thymus DNA
Assay: Tested for thermal denaturation against CT-DNA at 0 hours
Type: nucleic-acid assay
Conditions: Bos taurus
Procedure, shortened: (§2)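 CT-DNA (42% G+C) at 100 μM in DNA phosphate with compound at 20 μM (5:1 ratio). Buffer pH 7.00, 10 mM sodium phosphate, 1 mM EDTA, ≤0.6% v/v MeOH. Incubated at 37.0 °C for the stated time. Melted at 1 °C/min from 45 to 98 °C, read at 260 nm. ΔTm is Tm with ligand minus free DNA Tm, MeOH-corrected; mean ± SD of ≥3 runs.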

Row | Structure (SMILES) | ΔTm
31 | COc1cc2c(cc1O)C(=O)N1CCC[C@H]1C=N2 | 0.3 °C
32 | COc1cc2c(cc1OCCCOCc1ccccc1)N=C[C@@H]1CCCN1C2=O | 0.2 °C
33 | O=C1c2cc3c(cc2N=C[C@@H]2CCCN12)OCCO3 | 0.1 °C
34 | COc1nc(OC)c2c(n1)C(=O)N1CCC[C@H]1C=N2 | 0.1 °C
35 | COc1cc2c(cc1OCc1ccccc1)N=C[C@@H]1CCCN1C2=O | 0.2 °C
36 | COC(=O)CCOc1cc2c(cc1OC)C(=O)N1CCC[C@H]1C=N2 | 0.3 °C
37 | CO[C@@H]1Nc2ncccc2C(=O)N2CCC[C@@H]12 | 0.3 °C
38 | CO[C@H]1Nc2ncccc2C(=O)N2CCC[C@@H]12 | 0.3 °C
39 | COC(=O)c1c2c(nn1C)C(=O)N1CCC[C@H]1C=N2 | 0.2 °C
40 | COC1Nc2c(ccc(C)c2O)C(=O)N2C=C(/C=C/C(N)=O)C[C@@H]12 (some centres undefined) | 9.4 °C
41 | COc1cc2c(cc1NC(=O)OCc1ccccc1)N=C[C@@H]1CCCN1C2=O | 0.1 °C
42 | COc1cc2c(cc1O)N=C[C@@H]1CCCN1C2=O | 0.3 °C
43 | O=C1c2cc3c(cc2N=C[C@@H]2CCCN12)OCO3 | 0.1 °C
44 | C/C=C1\C[C@H]2C=Nc3cc(O)c(OC)cc3C(=O)N2C1 | 1 °C
45 | CCCCOC1CC[C@H]2C=Nc3cc(O)c(OC)cc3C(=O)N12 (some centres undefined) | 0.5 °C
46 | CO[C@H]1Nc2nccnc2C(=O)N2CCC[C@@H]12 | 0.3 °C
47 | O=C1c2ccccc2N=C[C@@H]2CCCN12 | 0.3 °C

Test system: Calf thymus DNA
Assay: Tested for thermal denaturation against CT-DNA at 4 hours
Type: nucleic-acid assay
Conditions: Bos taurus
Procedure, shortened: as §2

Row | Structure (SMILES) | ΔTm
48 | COc1cc2c(cc1O)C(=O)N1CCC[C@H]1C=N2 | 0.5 °C
49 | COc1cc2c(cc1OCCCOCc1ccccc1)N=C[C@@H]1CCCN1C2=O | 0.4 °C
50 | O=C1c2cc3c(cc2N=C[C@@H]2CCCN12)OCCO3 | 0.3 °C
51 | COc1nc(OC)c2c(n1)C(=O)N1CCC[C@H]1C=N2 | 0.2 °C
52 | COc1cc2c(cc1OCc1ccccc1)N=C[C@@H]1CCCN1C2=O | 0.4 °C
53 | COC(=O)CCOc1cc2c(cc1OC)C(=O)N1CCC[C@H]1C=N2 | 0.5 °C
54 | CO[C@@H]1Nc2ncccc2C(=O)N2CCC[C@@H]12 | 0.5 °C
55 | CO[C@H]1Nc2ncccc2C(=O)N2CCC[C@@H]12 | 0.5 °C
56 | COC(=O)c1c2c(nn1C)C(=O)N1CCC[C@H]1C=N2 | 0.3 °C
57 | COC1Nc2c(ccc(C)c2O)C(=O)N2C=C(/C=C/C(N)=O)C[C@@H]12 (some centres undefined) | 11.2 °C
58 | COc1cc2c(cc1NC(=O)OCc1ccccc1)N=C[C@@H]1CCCN1C2=O | 0.2 °C
59 | COc1cc2c(cc1O)N=C[C@@H]1CCCN1C2=O | 0.5 °C
60 | O=C1c2cc3c(cc2N=C[C@@H]2CCCN12)OCO3 | 0.2 °C
61 | C/C=C1\C[C@H]2C=Nc3cc(O)c(OC)cc3C(=O)N2C1 | 2.4 °C
62 | CCCCOC1CC[C@H]2C=Nc3cc(O)c(OC)cc3C(=O)N12 (some centres undefined) | 0.6 °C
63 | CO[C@H]1Nc2nccnc2C(=O)N2CCC[C@@H]12 | 0.6 °C
64 | O=C1c2ccccc2N=C[C@@H]2CCCN12 | 0.4 °C

Test system: L1210
Assay: Tested for cytotoxicity against L1210 Leukemia cell
Type: functional, cell-based
Conditions: Mus musculus
Procedure, shortened: (§3)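 L1210 mouse leukemia grown in suspension. Seeded day 0 at 10^4 cells/mL in RPMI 1640 with 10% horse serum. Log phase checked day 1, then compound added for 48 h at 37 °C. Cells counted day 3 by Coulter counter. IC50 is 50% growth inhibition versus solvent-treated controls. Dose range 10^-4–10^-11 M in 10-fold steps, <0.05% v/v DMSO.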

Row | Structure (SMILES) | IC50
65 | COc1cc2c(cc1O)C(=O)N1CCC[C@H]1C=N2 | 2700 nM
66 | COc1cc2c(cc1OCCCOCc1ccccc1)N=C[C@@H]1CCCN1C2=O | 2400 nM
67 | O=C1c2cc3c(cc2N=C[C@@H]2CCCN12)OCCO3 | 2700 nM
68 | COc1cc2c(cc1OCc1ccccc1)N=C[C@@H]1CCCN1C2=O | 3000 nM
69 | O=C1c2cc3c(cc2N=C[C@@H]2CCCN12)OCO3 | 1500 nM
70 | C/C=C1\C[C@H]2C=Nc3cc(O)c(OC)cc3C(=O)N2C1 | 3.7 nM
71 | CCCCOC1CC[C@H]2C=Nc3cc(O)c(OC)cc3C(=O)N12 (some centres undefined) | 2700 nM
72 | O=C1c2ccccc2N=C[C@@H]2CCCN12 | > 100000 nM

Test system: L1210
Assay: Tested for cytotoxicity against L1210 mouse Leukemia cell
Type: functional, cell-based
Conditions: not given
Procedure, shortened: as §3

Row | Structure (SMILES) | IC50
73 | COc1nc(OC)c2c(n1)C(=O)N1CCC[C@H]1C=N2 | 42000 nM
74 | CO[C@@H]1Nc2ncccc2C(=O)N2CCC[C@@H]12 | 13000 nM
75 | CO[C@H]1Nc2ncccc2C(=O)N2CCC[C@@H]12 | 13000 nM
76 | COC(=O)c1c2c(nn1C)C(=O)N1CCC[C@H]1C=N2 | 35000 nM
77 | COC1Nc2c(ccc(C)c2O)C(=O)N2C=C(/C=C/C(N)=O)C[C@@H]12 (some centres undefined) | 22 nM
78 | COc1cc2c(cc1NC(=O)OCc1ccccc1)N=C[C@@H]1CCCN1C2=O | 4500 nM

Test system: Calf thymus DNA
Assay: Tested for thermal denaturation against CT-DNA
Conditions: Bos taurus

Row | Structure (SMILES) | ΔTm
79 | COc1nc(OC)c2c(n1)C(=O)N1CCC[C@H]1C=N2 | 0.3 °C
80 | CO[C@@H]1Nc2ncccc2C(=O)N2CCC[C@@H]12 | 0.5 °C
81 | CO[C@H]1Nc2ncccc2C(=O)N2CCC[C@@H]12 | 0.5 °C
82 | COC(=O)c1c2c(nn1C)C(=O)N1CCC[C@H]1C=N2 | 0.5 °C
83 | COc1cc2c(cc1NC(=O)OCc1ccccc1)N=C[C@@H]1CCCN1C2=O | 0.4 °C
84 | CO[C@H]1Nc2nccnc2C(=O)N2CCC[C@@H]12 | 0.7 °C

Test system: Calf thymus DNA
Assay: Tested for thermal denaturation against CT-DNA at 18 hours
Conditions: Bos taurus

Row | Structure (SMILES) | ΔTm
85 | COc1cc2c(cc1O)C(=O)N1CCC[C@H]1C=N2 | 0.6 °C
86 | COc1cc2c(cc1OCCCOCc1ccccc1)N=C[C@@H]1CCCN1C2=O | 0.6 °C
87 | O=C1c2cc3c(cc2N=C[C@@H]2CCCN12)OCCO3 | 0.5 °C
88 | COc1cc2c(cc1OCc1ccccc1)N=C[C@@H]1CCCN1C2=O | 0.4 °C
89 | COC(=O)CCOc1cc2c(cc1OC)C(=O)N1CCC[C@H]1C=N2 | 0.6 °C
90 | COC1Nc2c(ccc(C)c2O)C(=O)N2C=C(/C=C/C(N)=O)C[C@@H]12 (some centres undefined) | 13 °C
91 | O=C1c2cc3c(cc2N=C[C@@H]2CCCN12)OCO3 | 0.4 °C
92 | C/C=C1\C[C@H]2C=Nc3cc(O)c(OC)cc3C(=O)N2C1 | 2.6 °C
93 | CCCCOC1CC[C@H]2C=Nc3cc(O)c(OC)cc3C(=O)N12 (some centres undefined) | 0.8 °C
94 | O=C1c2ccccc2N=C[C@@H]2CCCN12 | 0.6 °C

Source: ChEMBL document CHEMBL1132143, “Effect of A-ring modifications on the DNA-binding behavior and cytotoxicity of pyrrolo[2,1-c][1,4]benzodiazepines” (J Med Chem, 1999)
